Screens: PubChem BioAssay, The Scripps Research Institute Molecular Screening Center
RORa inhibitor = blocks the human nuclear receptor RORA. P35398. CHO-K1 Gal4-RORA LBD luciferase reporter, luminescence. inhibition, % at 10 µM. actives 0.43% (n = 65,000). AID 561;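 active means inhibition above the mean of all tested compounds plus 3 SD, cut at about 52% in these data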;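 further: 0% = RORA-transfected cells with DMSO and 100% = mock-transfected cells lacking RORA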
Target sequence (P35398 whole entry, looked up, the tested form may be a part): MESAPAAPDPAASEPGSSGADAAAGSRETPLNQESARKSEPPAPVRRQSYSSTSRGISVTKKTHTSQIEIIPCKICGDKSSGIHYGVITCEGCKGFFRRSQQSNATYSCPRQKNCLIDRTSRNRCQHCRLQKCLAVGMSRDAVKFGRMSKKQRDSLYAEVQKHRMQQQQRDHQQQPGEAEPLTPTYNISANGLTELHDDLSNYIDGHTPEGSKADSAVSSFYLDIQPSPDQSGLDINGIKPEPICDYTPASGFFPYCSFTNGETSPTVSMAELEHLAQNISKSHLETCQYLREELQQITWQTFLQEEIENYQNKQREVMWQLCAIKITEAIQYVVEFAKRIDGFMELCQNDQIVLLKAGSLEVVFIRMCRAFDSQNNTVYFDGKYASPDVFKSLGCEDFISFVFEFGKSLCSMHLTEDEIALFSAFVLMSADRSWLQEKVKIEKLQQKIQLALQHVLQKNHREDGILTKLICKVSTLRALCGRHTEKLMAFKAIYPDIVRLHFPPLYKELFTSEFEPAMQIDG
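System: transiently transfected CHO-K1 cells, Gal4-DBD/human RORA-LBD fusion plus 5xGal4-luciferase reporter. Doses: one dose of 10 µM final. Timing: 20 h compound treatment, 37 °C. Measured by: luminescence. Evaluation: % inhibition of basal luciferase versus +RORA/-RORA DMSO controls. Benchmarks: mock-transfected cells as 100%, +RORA DMSO cells as 0%. Replicates: single test per compound.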
* hit, by the source's call. The sample as a whole holds a higher share of hits than the screen did.

SMILES	RORa inhibitor
O=C(CSC1=NCCS1)Nc1ccnc2ccccc12	73*
Cc1cccc(N(Cc2cc3ccccc3[nH]c2=O)C(=O)c2ccco2)c1C	-5
CC(=O)NS(=O)(=O)c1ccc(NC(=O)CCC2CCCC2)cc1	15
O=C(Nc1nc(-c2nc3ccccc3s2)cs1)C1CC1	-51
O=C(NC(Cc1ccccc1)c1nc2ccccc2[nH]1)C1CC(=O)N(c2ccc3c(c2)OCCO3)C1 (stereo not drawn)	8
CC1CCCN(c2ncnc3c2cnn3-c2ccccc2)C1 (stereo not drawn)	57*
CCN(C(=O)c1cn(CC)c(=O)c2cc(OC)c(OC)cc12)c1ccccc1C	3
NC(=O)c1nn(-c2ccccc2)nc1N	19
Cc1oc(-c2ccc3c(c2)OCCO3)cc1C(=O)NC(CCC(=O)O)C(=O)O (stereo not drawn)	-1
Cc1cc(N2CCN(c3nc4ccccc4s3)CC2)n2ncnc2n1	75*
CCOC(=O)c1c(C)[nH]c(C)c1C(=O)CSc1nnc(-c2ccncc2)n1C	5
COc1ccc(CC(=O)Nc2cccc(-c3nnc(-c4cccc(C)c4)o3)c2)cc1OC	87*
CC(C)CCn1nnnc1C(c1ccc(N(C)C)cc1)N1CCN(C(=O)c2ccco2)CC1 (stereo not drawn)	22
Cc1cc(C(=O)CN2C(=O)NC3(CCCc4ccccc43)C2=O)c(C)n1Cc1cccs1 (stereo not drawn)	-30
Cn1c(SCC(N)=O)nnc1C1CCN(C(=O)NCc2ccccc2)CC1	-13
CCOCCCNCC(=O)N1CCN(S(=O)(=O)c2ccc(C)cc2)CC1	24
COc1cc(NC(=O)CSc2nc(C)cs2)cc(OC)c1	6
O=C1/C(=C/Nc2ccc3c(c2)OCO3)CCc2ccccc21	72*
COc1ccc(CCn2nnnc2C(C(C)C)N2CCN(c3ncccn3)CC2)cc1OC (stereo not drawn)	-11
O=C(CSc1cn(Cc2ccccc2)c2ccccc12)Nc1nccs1	-76
O=C(CSCC(=O)NCc1ccco1)NCc1ccco1	8
O=C(CSc1nnc(COc2ccc(F)cc2)o1)N1c2ccccc2CCc2ccccc21	-18
COc1ccc2[nH]c(=O)c3c(c2c1)OC(C)(C)C=C3	58*
Cc1cc(Nc2ccc(C)c(C)c2)n2nc(C)nc2n1	-38
COCCCNC(=O)C1CCN(c2nc(C)cc(C)n2)CC1	22
SMILES	RORa inhibitor
Cn1nnc(NC(=O)CSc2nnnn2-c2ccc(F)cc2)n1	17
CC1CC(C)CN(c2ncnc3c2cnn3-c2ccc(Cl)cc2)C1 (stereo not drawn)	-54
Cc1ccc(N2C(N)=NC(N)=NC23CCCC3)c(C)c1	14
CCCCN1c2cc(C)c(O)cc2C(C(=O)OCC)C1C (stereo not drawn)	5
CC(=O)N1CCC2(CC1)CC(=O)c1cc(OCC(=O)NCc3ccco3)ccc1O2	11
COc1ccc(S(=O)(=O)Nc2nnc(C(C)(C)C)s2)cc1	-17
CNC(=O)NC(=O)COC(=O)CCCOc1ccc(OC)cc1	10
Fc1ccc(-c2nnc(-c3ccc(Cl)cc3)o2)cc1	-56
CC(=O)c1cc2c(cc1NC(=O)CN1CCN(c3cccc(C(F)(F)F)c3)CC1)OCO2	12
CC1CCCCC1NS(=O)(=O)c1ccc(S(=O)(=O)NCc2ccncc2)cc1 (stereo not drawn)	69*
Cc1ccccc1C(=O)Nc1ccc(Br)cn1	-67
CN(C)S(=O)(=O)n1cnc(-c2ccccc2)c1-c1ccccc1	9
c1ccc(Oc2ccc(-n3cnnn3)cc2)cc1	5
O=S1(=O)C=C(Sc2nnc(-c3ccccc3)o2)c2ccccc21	80*
CCOc1ccc(-n2nnc3c(=O)n(CC(=O)c4ccccc4)cnc32)cc1	12
CC(=O)Nc1ccccc1OCC(=O)c1cc(C)n(Cc2cccs2)c1C	89*
Nc1c(Br)cc2oc(-c3ccccc3)nc2c1Br	-52
CCCNc1nc2c(c(=O)n(C)c(=O)n2C)n1CCc1ccccc1	17
Clc1ncn(C23CC4CC(CC(C4)C2)C3)n1	9
CCC(C)Nc1nc(OC)nc(N(C)C#N)n1 (stereo not drawn)	25
c1ccc(-c2nnc(SCc3cn4ccsc4n3)o2)cc1	-42
CCOC(=O)C1=C(C)SC2=NS(=O)(=O)CCN21	4
CC(C)(C)n1ncc2c(=O)n(CC(=O)NCc3ccccc3)cnc21	-56
COc1ccc(N2CCN(CCCNC(=O)CC3Oc4ccc(C)cc4NC3=O)CC2)cc1 (stereo not drawn)	8
Cc1cc(NC(=O)C2CCN(S(=O)(=O)Cc3ccccc3)CC2)ccc1-n1cnnn1	0
SMILES	RORa inhibitor
COc1cccc(Nc2nc(-c3sc(N)nc3C)cs2)c1	-27
CC1CCN(C(=O)CSc2nnc(-c3ccc(S(=O)(=O)N4CCOCC4)cc3)n2C)CC1	8
CC1Cc2ccccc2N1C(=O)CSc1nnc(-c2ccc(S(=O)(=O)N3CCCC3)cc2)o1 (stereo not drawn)	0
O=C(Nc1nc(-c2ccccc2)cs1)c1cccs1	-57
CN(CC(=O)NCc1ccco1)S(=O)(=O)c1ccc2c(c1)n(C)c(=O)c(=O)n2C	15
COc1cccc(NC(=O)Cn2c(SCC(=O)N3CCOCC3)nc3ccccc32)c1	-17
O=S1(=O)Nc2c(ccc3cccnc23)-c2ccccc21	74*
CCCNc1nc2c(c(=O)n(C)c(=O)n2C)n1Cc1cccc(C)c1	55*
CCCCS(=O)(=O)/C=C\C=C/S(=O)(=O)CCCC	91*
COc1cccc(NC(=O)CSc2nnc(-c3cc(C)n(-c4ccccc4)c3C)o2)c1	71*
CCOC(=O)c1cnc(SCC(=O)c2ccccc2)nc1N	-59
CCOC(=O)c1ccccc1NC(=O)CSc1nnnn1C1CCCCC1	-54
O=S(=O)(c1ccc2c(c1)C(=NO)c1cc(S(=O)(=O)N3CCCCC3)ccc1-2)N1CCCCC1	66*
O=S(=O)(NCc1ccc(Cl)cc1)c1cnc[nH]1	6
COc1ccc(-n2c(SCC#N)nnc2-c2ccc(NS(=O)(=O)c3ccc(C)cc3)cc2)cc1	-7
Clc1ccc(-n2ncc3c(NCC4CCCO4)ncnc32)cc1 (stereo not drawn)	-96
Cn1nc(CC(=O)Nc2ccc(N3CCN(C(=O)OC(C)(C)C)CC3)cc2)c2ccccc2c1=O	86*
CCCC(NS(=O)(=O)c1ccc(Br)cc1)C(=O)O (stereo not drawn)	23
O=C(NC1CCCc2ccccc21)C1CCN(c2c(N3CCCC3)c(=O)c2=O)CC1 (stereo not drawn)	-6
CCOc1ccccc1-n1c(COc2ccc(C)cc2)nnc1SCC(N)=O	7
O=S(=O)(NC1CCCCCC1)c1cccc2cccnc12	17
O=C(Nc1nc2cc3c(cc2s1)OCO3)C1=COCCO1	68*
Cc1ccc(NC(=O)Cc2nn(C)c(=O)c3ccccc23)cc1F	76*
CN(C)c1ccc(-c2nc3ccccc3n2C)cc1	62*
CCOC(=O)c1[nH]c(C)c(C(=O)Nc2ccccc2C)c1C	-81
SMILES	RORa inhibitor
c1ccc(-n2ncc3c(NCC4CCCO4)ncnc32)cc1 (stereo not drawn)	-57
CC1(C)OC(=O)N(c2cccnc2)C1(C)O (stereo not drawn)	6
N#Cc1c(NC(=O)COC(=O)C2CC3C=CC2C3)oc(-c2ccccc2)c1-c1ccccc1 (stereo not drawn)	12
CCCC(=O)Nc1nc(-c2ccc3c(c2)OCCO3)cs1	-63
CCc1ccc(NC(=O)CSc2nnc(Cc3cccn3C)n2-c2ccc(F)cc2)cc1	7
Cc1ccc(-c2cn3nc(C)c(C)nc3n2)cc1	74*
O=C(CSc1nc2ccccc2[nH]1)N1CCCCC1	-52
